Data taken from PMC3055939 (Chemical biology & drug design, 2011).

Legend:
[1] = cited from earlier work
purified PSMA (GCP2) = purified PSMA (GCP2) (Homo sapiens, UniProt Q04609); experiment: IC50 determinations for PSMA inhibition; type: biochemical
Procedure, shortened: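 Purified PSMA (working stock 50 μg/mL) was diluted in 50 mM Tris, pH 7.4, 1% Triton X-100 to give 15–20% substrate conversion without inhibitor. […] Reactions were quenched with 2% TFA in methanol, buffered with K2HPO4, and centrifuged. Product was quantified by HPLC, and IC50 was calculated.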

Sequence of purified PSMA (GCP2) (Q04609 whole entry): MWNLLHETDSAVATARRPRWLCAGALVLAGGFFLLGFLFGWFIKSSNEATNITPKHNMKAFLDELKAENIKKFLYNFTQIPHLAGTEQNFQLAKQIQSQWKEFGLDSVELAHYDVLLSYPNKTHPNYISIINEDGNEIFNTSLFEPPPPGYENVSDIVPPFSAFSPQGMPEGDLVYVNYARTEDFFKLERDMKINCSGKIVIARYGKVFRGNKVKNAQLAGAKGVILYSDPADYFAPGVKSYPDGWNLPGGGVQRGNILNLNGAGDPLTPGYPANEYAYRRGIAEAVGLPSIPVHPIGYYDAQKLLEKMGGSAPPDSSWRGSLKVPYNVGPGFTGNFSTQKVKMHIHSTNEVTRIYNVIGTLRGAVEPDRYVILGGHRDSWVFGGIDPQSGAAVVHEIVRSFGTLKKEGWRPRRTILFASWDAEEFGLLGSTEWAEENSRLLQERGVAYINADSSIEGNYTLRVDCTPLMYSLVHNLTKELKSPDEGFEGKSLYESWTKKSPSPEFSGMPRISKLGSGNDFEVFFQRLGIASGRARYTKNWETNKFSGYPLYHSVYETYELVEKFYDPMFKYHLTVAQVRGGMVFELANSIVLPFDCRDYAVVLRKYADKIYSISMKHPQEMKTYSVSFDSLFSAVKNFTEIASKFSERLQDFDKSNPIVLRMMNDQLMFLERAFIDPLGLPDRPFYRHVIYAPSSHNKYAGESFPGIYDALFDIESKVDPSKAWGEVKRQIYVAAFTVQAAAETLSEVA

IC50 (purified PSMA (GCP2)) | SMILES | oral bioavailability [1]
– | O=C(O)CCC(CP(=O)(O)O)C(=O)O (centres unmarked) [2-PMPA] | poor oral bioavailability
> 100 µM | C=CS(=O)(=O)NC(CCC(=O)O)C(=O)O (centres unmarked) [2e, 2-Ethenesulfonylamino-pentanedioic acid] | –
